Yeast growth inh: chemicals that inhibit yeast BB579 growth in restrictive medium (lifespan-shortening candidates). 140,000 compounds, 0.51% hits. S. cerevisiae BB579 growth, OD615, 48 h. inhibition, % at 10 µM;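 active = inhibition above a set limit, 3 SD over the mean compound inhibition, cut at about 44% in these data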
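System: Saccharomyces cerevisiae DeaD strain BB579, replicative lifespan model yeast. Buffer or medium: restrictive glucose-based CSMM-D medium. Doses: one dose, 10 µM compound with 0.25% DMSO. Timing: 4 h preincubation and 48 h exposure at 30 °C. Detection: turbidity as optical density at 615 nm. Benchmarks: amphotericin B 10 µg/mL, positive.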
Yeast lifespan up: extends the lifespan of yeast. S. cerevisiae growth with nicotinamide, OD615; deaD strain in restrictive glucose medium. inhibition of the nicotinamide effect, % at 10 µM. 130,000 compounds, 0.68% hits. AID 775;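 active = inhibition above a set limit, placed 3 SD over the median of all compounds, cut at about 26% in these data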;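 note: 0% = nicotinamide-treated wells and 100% = cells grown without nicotinamide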
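Assay system: engineered S. cerevisiae DeaD replicative-lifespan strain, galactose-grown log-phase cells; Buffer or medium: CSMM-D glucose medium, restrictive; Probe or stimulus: nicotinamide 1.5 mM; Compound: single dose 10 µM compound, 0.25% DMSO; Schedule: 4 h preincubation then 48 h treatment at 30 °C; Technique: OD615 measurement.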
RAM inhibit: blocks the yeast RAM network; S. cerevisiae dse1pr::URA3 reporter, 5-FOA growth OD615, 2 d; analog-sensitive cbk1-as2 kinase mutant strain; inhibition, % at 50 µM; 190,000 compounds, 1.8% hits; AID 868;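 active = inhibition above a set limit, 3 SD over mean compound inhibition, cut at about 8.4% in these data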;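 note: 0% = DMSO-only wells with no growth and 100% = 10 µM 1-NA-PP1 full growth; inhibition rescues growth on 5-FOA so higher OD means more RAM inhibition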
SDO1 yeast rescue: sdo1-depleted yeast growth rescue | S. cerevisiae sdo1-depleted JHY4D growth rescue, OD600 30 h; stronger effect = higher value; pdr5 snq2 efflux-pump mutant strain | z-score at 10 µM | 140,000 compounds, 0.21% hits;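 active = z-score above 3 at both the 24 hr and the 30 hr optical density reads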;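 note: z-score against mean and SD of all compound wells on the same plate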
* hit, by the source's call; nt = no result shown; [ ] = another dose, or the depositor's remark. An excerpt weighted towards active compounds, which were near 2.7% of everything screened.

SMILES	Yeast growth inh	Yeast lifespan up	RAM inhibit	SDO1 yeast rescue
CCOc1ccc(S(=O)(=O)N(C)c2ccc(OCC(=O)NCc3ccco3)cc2)cc1	-6	-10	9.8*	-1.1
COc1cc(C2C(C#N)=C(N)Oc3c2c(-c2ccccc2)nn3-c2ccccc2)cc(OC)c1OC (stereo not given)	-52	-2	2	0.05
O=S(=O)(NCC1CCCO1)c1ccc(Br)s1 (stereo not given)	-21	-3	0	0.98
CCn1c(C)nc2cc(C(=O)N/N=C/c3cccc(O)c3O)ccc21	nt	nt	-1	nt
COc1ccc(S(=O)(=O)N(C)C)cc1NC(=O)CSc1nncs1	nt	nt	-1	nt
COc1cccc(-c2nc3n(n2)C(c2ccc4c(c2)OCO4)C(C(N)=O)=C(C)N3)c1 (stereo not given)	4	-11	10*	-0.3
COC(=O)/C=c1/s/c(=C(\C#N)C(=O)NCc2ccco2)n(-c2ccc(C)cc2)c1=O	-6	-2	8.5*	-0.76
Cc1sc(NC(=O)c2ccco2)c(CN2CCN(Cc3ccccc3)CC2)c1C	nt	nt	2	nt
CN(C)c1ccc(-c2nn3c(C4CCCCC4)nnc3s2)cc1	-26	-16	8.6*	-2.4
COc1ccc(/C=C2/N=C(SCC(=O)Nc3cc(C)on3)N(c3ccccc3)C2=O)cc1	-43	2	5	0.09
C(=C\c1nc(N2CCCCCC2)c2ccccc2n1)/c1ccccc1	74*	-7	-1	-2.5
CC(C)CCNC(=O)c1cc(-c2ccco2)nc2ccccc12	-25	-5	4	-0.47
O=C(/C=C/c1ccccc1)Nc1ncn[nH]1	-22	36*	-1	0.69
COc1ccc(CCN(Cc2cccs2)S(=O)(=O)c2ccc(-n3cnnn3)cc2)cc1OC	-47	-8	4	-1.2[6.3 µM]
COc1ccccc1N1CCN(C(=O)COc2cc(C)cc(C)c2)CC1	nt	nt	2	nt
COC(=O)CSc1nc(C)cc(C)c1C#N	nt	nt	1	nt
CCOC(=O)Cn1c(=O)c2c(nc3n2CCN3Cc2ccccc2)n(C)c1=O	-32	29*	1	-0.38
Cc1cnc(C(=O)OCC(=O)N2c3ccccc3NC(=O)C2(C)C)cn1	-5	-4	-1	1.1
CCC(=O)OCC(=O)Nc1cc(C)c(C)cc1[N+](=O)[O-]	-1	-6	1	1.7
O=C(CC1CCCCC1)c1c(O)c2ccccc2oc1=O	-6	27	9.6*	-0.3
O=C(Nc1ccccc1)C1=C[C@@H](c2ccc(Br)cc2)C[C@@H](OCc2ccc(CO)cc2)O1	nt	nt	9.4*	nt
CCOC(=O)CNC(=O)C1Cc2ccccc2CN1S(=O)(=O)c1cccs1 (stereo not given)	nt	nt	1	nt
O=c1cc(-c2c(F)c(F)c(F)c(F)c2F)oc2c(F)c(F)c(F)c(F)c12	-32	106*	0	-1.9
C=CCn1c(C)cc(C(=O)COC(=O)/C=C/c2ccc(OC)cc2)c1C	nt	nt	8	nt
CCOC(=O)N1CCN(c2cc(=O)n(-c3cccc(C)c3)c(=O)[nH]2)CC1	nt	nt	2	nt
SMILES	Yeast growth inh	Yeast lifespan up	RAM inhibit	SDO1 yeast rescue
CCOCCn1c(=NC(=O)c2cc3ccccc3oc2=O)sc2cc(S(N)(=O)=O)ccc21	-10	1	8.9*	-0.52
Cc1ccc(/C=C/c2nc3ccccc3c(=O)n2CCc2ccccc2)cc1	-37	1	10*	-0.66
COc1cc(OC)cc(C(=O)NNC(=O)CCc2ccccc2)c1	nt	nt	2	nt
Cn1nc([N+](=O)[O-])nc1Sc1nnnn1-c1ccc(C(=O)O)cc1	nt	nt	0	nt
CCN(CC)S(=O)(=O)c1cccc(C(=O)OCC(=O)NC(C)c2ccccc2)c1 (stereo not given)	nt	nt	1	nt
COc1ccc(C)cc1NC(=O)C1CCCN(S(=O)(=O)c2cnc[nH]2)C1 (stereo not given)	28	-5	0	1.2
CCCCN(C)C(=O)c1oc2ccc(S(=O)(=O)N3CCCCCC3)cc2c1C	-23	28	9.8*	-0.63
Cc1[nH]n(-c2ncc(-c3ccccc3)s2)c(=O)c1C(c1ccc(Br)cc1)C(C#N)C#N (stereo not given)	2	19	11*	-1.4
Cn1c(=O)c2c(=O)cc(NNC(=O)C(C)(C)C)[nH]c2n(C)c1=O	-2	28*	0	-0.29
O=C(Nc1nc(-c2ccccc2)cs1)C1COc2ccccc2O1 (stereo not given)	-14	-15	4	-1.8
COc1ccccc1/C=C(\NC(=O)c1ccc(OC)c(OC)c1)C(=O)Nc1cccc([N+](=O)[O-])c1	-34	3	7	-0.04
CCOC(=O)C(Cc1ccccc1)c1ccnc2nc(N)nn12 (stereo not given)	nt	nt	1	nt
Oc1cccc2ccc(Nc3ccccn3)nc12	97*	-20	1	-2.5
Cc1cc(Cl)ccc1N=c1ssnc1Cl	63*	-13	2	-2.6
Cc1ccc(CC2C(=O)N(c3ccc(C)cc3)C(=O)C2C)cc1 (stereo not given)	nt	nt	2	nt
Cc1[nH]nc2nc3c(c(OC(=O)c4ccccc4)c12)c(=O)n(C)c(=O)n3C	23	52*	-1	-0.7
Cc1cc(O)ccc1C1(c2ccc(O)cc2C)OC(=O)c2ccccc21	-14	nt	2	-0.92
Cc1ccnc(N=Cc2c(O)ccc3oc4c(c23)CCCC4)c1	-54	45*	0	-0.32
CN1C(=O)c2ccccc2N(C)C1c1ccc2c(c1)OCO2 (stereo not given)	-37	-17	1	0.24
CC(/C=C/c1ccccc1)=N\NC(=O)c1cc(C)[nH]n1	nt	nt	-1	nt
CCOC(=O)c1ccc(N=Cc2nc(-c3ccccc3)oc2OC(C)=O)cc1	-22	-18	8	-0.12
O=S(=O)(c1ccc(-c2nnc(SCc3ccccc3)o2)cc1)N1CCCC1	-85	5	9.3*	-1
Cc1nc2ncnn2c(C)c1CCC(=O)N1CCCCC1	-23	-2	0	0.32
O=C1N=c2ccc(Br)cc2=C1c1sc(=S)n(NS(=O)(=O)c2ccccc2)c1O	nt	nt	4	nt
COc1cccc(C(=O)NC(c2ccccc2)C2CCCC2)c1 (stereo not given)	nt	nt	4	nt
SMILES	Yeast growth inh	Yeast lifespan up	RAM inhibit	SDO1 yeast rescue
O=C(Nc1ccccc1)N1N=C(c2ccc(F)cc2)CC1c1ccc(F)cc1 (stereo not given)	-7	2	9.6*	-1.1
Cc1ccc(N(CC(=O)O)S(C)(=O)=O)cc1	nt	nt	3	nt
O=C(NCc1ccccc1F)c1ccc(S(=O)(=O)Nc2cccc(C(F)(F)F)c2)cc1	-14	1	1	-0.76
CCCCn1nnc(NC(=S)NC(=O)c2cccs2)n1	-4	-9	1	-0.24
O=C(COc1cccc2c1CCN(Cc1ccc(Br)cc1)C2=O)NCc1ccco1	2	-6	-2	-1.8
CCN1C(=O)/C(=C2/C(=O)N3c4c(cc(OC(C)=O)cc42)C(C)=CC3(C)C)SC1=S	-29	3	8.7*	0.56
C=C(C)CNC(=S)Nc1cccc(N)n1	nt	nt	-1	nt
Cc1ccc(C)c(C(=O)COC(=O)c2cc(Cl)nc3ccccc23)c1	-54	3	9.6*	-0.25
Cc1ccccc1-c1nnc(SCc2ccc(F)cc2)o1	-73	-20	7	-1
N/C(Cc1ccccc1)=N\OC(=O)c1cccc2ccccc12	84*	-9	0	-1.7
CC(OC(=O)C1=COCCO1)C(=O)Nc1ccc(Oc2ccccc2)cc1 (stereo not given)	-34	-14	10*	-0.02
O=C(Oc1ccc(=O)n(-c2ccccc2)n1)c1ccc(Cl)cc1	-34	51*	-2	-0.34
CCOC(=O)c1cc([N+](=O)[O-])c([N+](=O)[O-])cc1NC(C)=O	99*	-12	0	-1
